Experimental data collected from several papers.
Target: Mitogen-activated protein kinase kinase kinase kinase 1 (MAP4K1, Homo sapiens, UniProt Q92918)

With Cc1cnc(Nc2ccc(C(=O)N3CCC(N4CCCC4)CC3)cc2)nc1-c1cc2ccccc2s1 the remaining binding was 22% (binding, competition with immobilised ligand; 1 µM).
With c1cnn2ncc(-c3ccnc(N4CCC45COC5)n3)c2c1 the remaining binding was 100% (binding; 1 µM).
O=C(NCC1CCOCC1)c1n[nH]cc1NC(=O)c1c(F)cccc1F gave a remaining binding of 71% (binding, competition with immobilised ligand; 1 µM).
N#Cc1ccc(Nc2ccc3[nH]c(=O)[nH]c3c2)c(Cl)c1 has a remaining binding of 100% (cell-free assay, competition with immobilised ligand; 1 µM).
The remaining binding of O=C(c1ccc(Nc2nccc(-c3cc4ccccc4s3)n2)cc1)N1CCC(N2CCCC2)CC1 is reported as 84% (binding, competition with immobilised ligand; 1 µM).
COc1cnc(Nc2cccc(S(N)(=O)=O)c2)nc1N1CCN(c2ccccc2)CC1 has a remaining binding of 88% (binding, competition with immobilised ligand; 1 µM).
CN(C(=O)c1ccccc1)c1cc(N(C)c2ccc3c(c2)CCc2ccc(C(=O)NCCN4CCOCC4)cc2C3=O)ccc1F gave a remaining binding of 99% (cell-free assay, competition with immobilised ligand; 1 µM).
The remaining binding of COc1ccnn2ncc(-c3ccnc(N(C)C)n3)c12 is reported as 100% (binding; 1 µM).
C[C@H](c1ccnc(Nc2nc3ccc(-c4cc(N(C)C)ncn4)cc3[nH]2)c1)N1CCN(C(=O)CC(F)(F)F)CC1 has a remaining binding of 51% (cell-free assay, competition with immobilised ligand; 0.1 µM).
The remaining binding of N[C@@H]1CCN(c2nccc(-c3cnn4ncccc34)n2)C1 is reported as 100% (binding; 1 µM).
With Cc1c(NC(=O)c2cc(C(N)=O)nc3cc(F)ccc23)c(C(F)(F)F)nn1Cc1ccc(C#N)cc1 the remaining binding was 100% (cell-free assay, competition with immobilised ligand; 1 µM).
With C[C@H]1CCN(c2nccc(-c3cnn4ncccc34)n2)C1 the remaining binding was 99% (binding; 1 µM).
With CNC(=O)[C@@H]1CC[C@@H](n2c(-c3ccc4cnccc4c3)nc3ccc(C(=O)NCc4cccc(C(N)=O)c4)cc32)C1 the remaining binding was 82% (binding, competition with immobilised ligand; 1 µM).
Nc1ncc2c(n1)-c1c([nH]c3ccc(C#CC4CC4)cc13)CCCC2 gave a remaining binding of 100% (binding, competition with immobilised ligand; 1 µM).
With CS(=O)(=O)c1cc(C2(NC(=O)c3cncc4c3cnn4-c3ccc(F)cc3)CC2)ccn1 the remaining binding was 89% (cell-free assay, competition with immobilised ligand; 1 µM).
With CN(CCCC(F)(F)F)c1nccc(-c2cnn3ncccc23)n1 the remaining binding was 95% (binding; 1 µM).
With CCN1CCN(Cc2ccc(C(=O)Nc3ccc(C)c(Oc4ccc5c(c4)CC(=O)N5)c3)cc2C(F)(F)F)CC1 the remaining binding was 90% (binding, competition with immobilised ligand; 1 µM).
CN(C)c1nccc(-c2cnn3ncccc23)n1 gave a remaining binding of 100% (binding; 1 µM).
COCCOc1nc(-c2ccc(Cl)nc2)nc2c1CN(C(=O)c1ncn3ccccc13)CC2 gave a remaining binding of 92% (cell-free assay, competition with immobilised ligand; 0.1 µM).
C=CC(=O)N1CCC(C(=O)NCC(=O)N2CCN(c3nc(-c4cnc(N)nc4C(F)F)nc(N4CCOCC4)n3)CC2)CC1 has a remaining binding of 100% (binding, competition with immobilised ligand; 1 µM).
CSc1cccnc1N1CCN(Cc2nc3ccccc3[nH]2)CC1 gave a remaining binding of 100% (cell-free assay, competition with immobilised ligand; 1 µM).
For O=C(c1ccc(Nc2ncc(Cl)c(-c3ccc(Cl)s3)n2)cc1)N1CCC(N2CCCC2)CC1, the remaining binding was 12% (binding, competition with immobilised ligand; 1 µM).
